Only some compounds are listed: those with a hit (about 1.9% of all), similar ones and a draw of the others.
NPY-Y1 PAM-ag = potentiates or activates human NPY-Y1 receptor | activation, % at 3.6 µM | NPY-Y1 expressing cells, potentiator/agonist activation | actives 0.37% (n = 220,000); in the data active means activation above about 33%, passing the limit was not always enough;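 further: cells stimulated with NPY at EC10 then isoproterenol at EC100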
NPY Y1 blocker = NPY-Y1 (human) receptor antagonism; HEK293-CNG Y1 cells, membrane potential fluorescence; NPY at EC95, then isoproterenol; inhibition, % at 3.6 µM; actives 1% (n = 200,000); AID 1040;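 active means inhibition above the campaign mean inhibition of all tested compounds plus 3 SD, cut at about 20% in these data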
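Assay system: HEK293 cells with Y1 receptor plus CNG channel | Probe or stimulus: NPY (25 nM), isoproterenol (1 µM), Ro 20-1724 (25 µM) | Timing: Compound incubation 1 h at room temperature, readout 45 min post-stimulation | Measured by: Membrane-potential fluorescent dye readout | Benchmarks: High control isoproterenol alone, low control NPY with isoproterenol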
NPY-Y2 antag = blocks the human neuropeptide Y Y2 receptor; P49146; NPY-Y2 expressing cells, antagonist mode; inhibition, % at 2.7 µM; actives 0.99% (n = 140,000)
Target sequence (P49146 whole entry, looked up): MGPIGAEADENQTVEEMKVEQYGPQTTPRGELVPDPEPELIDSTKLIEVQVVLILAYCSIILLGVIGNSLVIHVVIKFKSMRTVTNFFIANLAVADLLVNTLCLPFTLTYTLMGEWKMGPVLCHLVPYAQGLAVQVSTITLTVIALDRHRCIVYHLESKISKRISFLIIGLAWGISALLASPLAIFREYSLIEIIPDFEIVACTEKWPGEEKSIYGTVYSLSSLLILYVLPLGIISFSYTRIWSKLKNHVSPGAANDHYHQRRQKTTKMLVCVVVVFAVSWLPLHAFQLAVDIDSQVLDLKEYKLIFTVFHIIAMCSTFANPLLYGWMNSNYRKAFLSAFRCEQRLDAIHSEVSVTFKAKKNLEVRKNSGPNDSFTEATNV
NPY-Y2 PAM-ag = potentiates or activates human NPY-Y2 receptor; cells expressing NPY-Y2, potentiator/agonist read-out; P49146; actives 0.45% (n = 220,000); activation, % at 3.6 µM; in the data active means activation above about 27%;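 further: cells stimulated with NPY near EC25 plus isoproterenol at EC100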
NPY-Y1 ant conf = confirmation of human neuropeptide Y receptor Y1 antagonists | shares compounds with NPY Y1 blocker | HEK293-CNG NPY-Y1, membrane potential fluorescence, cAMP; NPY challenge against isoproterenol-raised cAMP | inhibition, % at 3.6 µM | actives 21% (n = 1,200); in the data active means inhibition above about 20%
NPY2 antag ctr = counter-screen for NPY-Y1 antagonists: human NPY-Y2 antagonism. actives 28% (n = 1,200). shares compounds with NPY Y1 blocker. inhibition, % at 3.6 µM. AID 1255. HEK293 NPY-Y2 CNG membrane potential fluorescence; cells given NPY, then isoproterenol
A number is an active result; - = inactive; . = not tested or not shown. Unless noted, no stated cut-off is given here; in the data, active means inhibition above about 17%; inactive means the rest.

SMILES | NPY-Y1 PAM-ag | NPY Y1 blocker | NPY-Y2 antag | NPY-Y2 PAM-ag | NPY-Y1 ant conf | NPY2 antag ctr
C/C(=N/NC(=O)c1cccs1)c1cccs1 | - | . | . | - | . | .
COC(=O)c1ccc(OC(=O)C23CCC(C)(C(=O)O2)C3(C)C)cc1 (centres undefined) | - | - | . | - | . | .
CCCCCC(O)(CCCCC)C(=O)NNc1ccccc1 | - | 25.2 | - | - | - | -
CSC1=NCCN1CCOc1ccccc1 | - | - | . | - | . | .
O=C(CCCOc1ccccc1)N1CCN(c2ccccc2)CC1 | - | - | - | - | . | .
CC(/C=N/Nc1nc(C)cc(C)n1)=C\c1ccc(C(C)C)cc1 | - | - | - | - | . | .
CC(C)CN1CCN(Cc2cccn2-c2ccc(Cl)cn2)CC1CCO (centres undefined) | - | 32.6 | . | - | - | -
Cc1ccsc1C(=O)C1CCCN(Cc2cccn2-c2ccc(Cl)cn2)C1 (centres undefined) | - | 40.6 | . | - | 41.7 | 37.6
COc1cccc(C(=O)COC(=O)CCC(=O)NC2CCCCC2)c1 | - | - | . | - | . | .
CCCCOc1ccc(CC(=O)NO)cc1 | - | 38 | - | - | - | -
Cc1cc(C(=O)CSc2nc3ccccc3[nH]2)c(C)n1CC1CCCO1 (centres undefined) | - | 25.5 | - | - | 42.2 | -
O=C(Nc1c2c(nn1-c1ccc(F)cc1)CS(=O)(=O)C2)C12CC3CC(CC(C3)C1)C2 | - | 33.3 | - | - | - | -
c1ccc(OCCn2c(-c3ccco3)nc3ccccc32)cc1 | - | - | - | - | . | .
CC1(c2ccccc2)CC(C)(C)N(C(=O)C2CCCO2)c2ccccc21 (centres undefined) | - | 26.7 | - | - | - | -
O=C(O)CNS(=O)(=O)c1ccc(C2CCCCC2)cc1 | - | - | . | - | . | .
O=S(=O)(Nc1nc2ccccc2nc1N1CCN(c2ccccc2)CC1)c1ccc(F)cc1 | - | - | - | - | . | .
CC(C)c1ccc(SCc2noc(C(=O)NCC3CCCO3)c2C(=O)O)cc1 (centres undefined) | - | 24 | - | - | - | -
COc1ccc(CC(=O)NNc2ncnc3c2cnn3Cc2ccccc2)cc1OC | - | . | . | - | . | .
CC(=O)N1CCc2cc(N=NC3=C(O)CC(C)(C)CC3=O)ccc21 | - | - | . | - | . | .
Cc1cc(C(=O)CSc2nc3ccccc3c(=O)[nH]2)c(C)n1CC1CCCO1 (centres undefined) | - | - | . | - | . | .
CCCCNCCOc1ccccc1-c1ccccc1 | - | 30 | - | - | - | -
COCCCNC(=O)c1c(N)n(/N=C/c2cccnc2)c2nc3ccccc3nc12 | - | - | - | - | . | .
Cc1ccccc1NC(=O)c1sc2nc3c(c(-c4ccco4)c2c1N)CCCC3 | - | 23.5 | - | - | - | -
CCc1ccccc1NC(=O)/C(=C/c1ccco1)c1ccccc1 | - | 22.0 | - | - | - | -
CCC(C)(C(=O)NC1CCCCC1)N(Cc1ccco1)C(=O)c1cnccn1 (centres undefined) | - | - | - | - | . | .
SMILES | NPY-Y1 PAM-ag | NPY Y1 blocker | NPY-Y2 antag | NPY-Y2 PAM-ag | NPY-Y1 ant conf | NPY2 antag ctr
CCC(C)COC(=O)C(C#N)c1nc2ccccc2nc1N1CCCCC1 (centres undefined) | - | - | - | - | . | .
COCCNC(=O)c1onc(CSc2cc(C)ccc2C)c1C(=O)O | - | - | - | - | . | .
Cc1cc(C(=O)OCC(=O)c2cccs2)c2ccccc2n1 | - | - | . | - | . | .
COc1cc(-c2noc(C)n2)cc(OC)c1OC | - | . | . | - | . | .
CC(=O)N1CCN(c2ccccc2NC(=O)Cc2ccc(Cl)cc2)CC1 | - | - | . | - | . | .
O=C(/C=C/c1ccccc1)N1CCC(N2CCC(C(=O)N3CCOCC3)CC2)CC1 | - | - | . | - | . | .
C#CCn1c(S(=O)(=O)Cc2ccc(OC)cc2)nc(-c2ccccc2)c1-c1ccccc1 | - | 20.4 | - | - | - | -
CCCCC12CN3CC(C)(CN(C1)C31C(=O)N(C)c3ccc(C)cc31)C2=O (centres undefined) | - | 21 | - | - | - | -
COC(=O)/C=C/c1ccc(OC(=O)OC)c(OC(=O)OC)c1 | - | - | - | - | . | .
CC(/C=C/c1ccc2c(c1)OCO2)=N\NC(=O)c1ccccc1 | - | 23.9 | . | - | - | -
COCCCNC(=O)c1ccc(N2CCCC2)c(NS(=O)(=O)c2ccc(C)cc2)c1 | - | - | - | - | . | .
CSc1ccc(CN2CCC(CO)(Cc3ccc(Cl)cc3)CC2)cc1 | - | 52 | . | - | 39 | 48
COC(=O)c1ccccc1Oc1ccc(NC(=O)CCCl)cc1 | - | - | . | - | . | .
CCOC(=O)c1cnn(-c2nc(-c3ccccc3)cs2)c1C(F)(F)F | - | 20.2 | - | - | - | -
CCOc1ccccc1-c1nc(C(N)=O)c2[nH]c(=O)n(-c3cccc(C)c3)c2n1 | - | 24 | - | - | - | -
FC(F)(F)COc1nc(OCC(F)(F)F)nc(N2CCN(c3ccccc3)CC2)n1 | - | 28 | - | - | - | -
COc1ccc(/C=C2\N=C(c3ccccc3)NNC2=O)cc1 | - | . | . | - | . | .
O=C(c1ccco1)N1CCN(Cc2cccc([N+](=O)[O-])c2)CC1 | - | - | . | - | . | .
COc1ccc(-c2nc(CN3CCN(c4cc(C)nc(C)c4)CC3)c(C)o2)c2ccccc12 | - | 23 | . | - | - | 29
CC(C)C(NC(=O)c1ccccc1)C(=O)OCc1cc([N+](=O)[O-])cc2c1OCOC2 (centres undefined) | - | - | - | - | . | .
CC(=O)c1csc(CS(=O)(=O)c2ccccn2)n1 | - | . | . | - | . | .
CCCCN(C(=O)c1ccc2c(c1)OCO2)c1ccccc1 | - | - | . | - | . | .
O=C(c1cccc(C(F)(F)F)c1)C1CCCN(Cc2cccn2-c2ccccn2)C1 (centres undefined) | - | 58.5 | . | - | 33.8 | 38.2
COC(=O)c1ccc(OCC2c3cc(OC)c(OC)cc3CCN2C(C)=O)cc1 (centres undefined) | - | - | . | - | . | .
C=CCc1ccccc1OCCSc1nc2ccc([N+](=O)[O-])cc2s1 | - | 20.9 | - | - | - | -
O=C(Nc1cccc(Cl)c1)c1csc(-c2ccccc2)n1 | - | 23 | - | - | - | -
CC(C)Oc1ccc(CCC(=O)NNC(=O)CCC(=O)O)cc1 | - | . | . | - | . | .
COc1ccc(N(CC(=O)N/N=C(\C)CCc2ccccc2)S(=O)(=O)c2ccc(C)cc2)cc1 | - | . | . | - | . | .
CCN1/C(=C/c2sc(-c3ccccc3C)c[n+]2C)Sc2ccccc21 | - | 40 | . | - | 28 | -

Source: PubChem
